PERK inhibitor = inhibitors of human PERK kinase | Q9NZJ5 | CHO PERK-DD fusion, SEAP luminescence translation reporter | inhibition, % at 5.6 µM | actives 0.17% (n = 220,000);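 active means inhibition above the mean inhibition of all tested compounds plus 3 SD, set separately per screening campaign, cut at about 2.9% in these data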;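 further: PERK kinase domain activated by AP20187 dimerizer at 100 nM; 0% = DMSO with dimerizer and 100% = rapamycin at 8.4 µM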
AHR act = human AHR activation. AID 2796. activation, % at 5 µM. actives 2.5% (n = 320,000). P35869. AHR-responsive luciferase reporter cells, luminescence; in the data active means activation above about 47%;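 further: 0% = vehicle wells and 100% = reference agonist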
Target sequence (P35869 whole entry, looked up): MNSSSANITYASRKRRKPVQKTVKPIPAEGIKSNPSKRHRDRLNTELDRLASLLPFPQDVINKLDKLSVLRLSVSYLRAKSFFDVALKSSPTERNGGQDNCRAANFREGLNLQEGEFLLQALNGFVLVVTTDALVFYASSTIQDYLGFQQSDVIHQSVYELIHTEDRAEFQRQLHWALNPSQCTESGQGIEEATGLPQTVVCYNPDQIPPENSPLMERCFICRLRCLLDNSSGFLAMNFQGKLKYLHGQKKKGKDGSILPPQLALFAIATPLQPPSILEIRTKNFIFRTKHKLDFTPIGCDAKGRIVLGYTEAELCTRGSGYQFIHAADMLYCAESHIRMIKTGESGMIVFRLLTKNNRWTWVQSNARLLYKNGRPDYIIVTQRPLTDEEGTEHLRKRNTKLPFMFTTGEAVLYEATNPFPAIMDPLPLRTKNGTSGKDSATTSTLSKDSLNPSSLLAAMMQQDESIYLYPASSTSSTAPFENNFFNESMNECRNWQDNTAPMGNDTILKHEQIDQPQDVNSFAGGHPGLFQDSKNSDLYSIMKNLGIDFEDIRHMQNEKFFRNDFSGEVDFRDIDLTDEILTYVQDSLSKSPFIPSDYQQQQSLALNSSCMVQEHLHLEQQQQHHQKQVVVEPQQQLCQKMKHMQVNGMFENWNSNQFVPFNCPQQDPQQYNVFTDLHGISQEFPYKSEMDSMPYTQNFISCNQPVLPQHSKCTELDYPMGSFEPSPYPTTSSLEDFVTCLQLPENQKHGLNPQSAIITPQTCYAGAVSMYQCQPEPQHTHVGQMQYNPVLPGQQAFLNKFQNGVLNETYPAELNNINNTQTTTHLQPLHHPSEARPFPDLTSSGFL
STAT3 act = STAT3 signaling activation; U3A cells, IL-6 STAT3-luciferase reporter, luminescence; 100% = signal with IL-6 EC80 alone; activation (% of control), % at 5.6 µM; actives 0.91% (n = 190,000); AID 871;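 active means activation above the screen-wide mean of compound activation plus 3 SD, cut at about 130% in these data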;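 further: 0% = background luminescence of wells with medium and substrate only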
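System – human U3A cells carrying STAT3-luciferase construct · Probe or stimulus – Interleukin-6, 33 ng/mL · Schedule – compound 1 h, then IL-6 6 h at 37 °C · Signal – luminescence from STAT3-driven luciferase reporter · Evaluation – percent of IL-6-only median luminescence · Benchmarks – IL-6-only high control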
Hsp70 act = transcriptional activators of Hsp70 | actives 0.04% (n = 200,000) | activation, % at 10 µM | HeLa Hsp70 promoter luciferase reporter, luminescence; scaled: vehicle 0, proteasome-inhibitor control 100% | AID 1203;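 active means activation above the mean across all tested compounds plus 3 SD, cutoff set per campaign, cut at about 5.5% in these data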;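 further: 100% = MG132 at 30 µM as the positive control and 0% = DMSO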
PolyA inhibitor = inhibitors of polyadenylation in S. cerevisiae. activity score, % at 12 µM. AID 1875. S. cerevisiae SKY197-pL101 polyadenylation reporter, beta-gal luminescence; efflux-impaired pdr1/pdr3 knockout yeast; score 100 = 6 SD above DMSO. actives 0.02% (n = 300,000);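 active means lowest replicate activity score at least 50, where 100 means six control SD above control mean; inconclusive means lowest score under 50 but half or more replicates reach 50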;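 further: yeast exposed to compound for 9 h at 30 °C; higher score means more reporter readthrough which indicates perturbed polyadenylation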
HSF1 inh = HSF1 inhibition | activity change, negative = inhibition, % at 7.5 µM (by protocol) | AID 2098 | NIH3T3-HGL HSE-luciferase, MG132-induced, luminescence 8 h; active compounds read low | actives 0.77% (n = 300,000);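 active means more than half of replicate wells show activity change below -50%, luminescence cut by over half; inconclusive means some wells, but at most half, below -50%; inactive means no replicate well below -50%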;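 further: luciferase reports HSF-1 transcriptional activity via heat shock element; 0% = median of DMSO wells and -100% = zero luminescence signal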
AHR act cf = human AHR activation, confirmation. shares compounds with AHR act. human cells, AHR-responsive luciferase reporter, luminescence. activation, % at 9 µM. actives 87% (n = 2,300); in the data active means activation above about 49%;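 further: HepG2 hepatoma cells carrying a DRE-driven firefly luciferase reporter; 0% = vehicle wells and 100% = reference agonist wells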
PXR counter = counter-screen for AHR activators: human PXR activators; shares compounds with AHR act; cell-based PXR reporter, luciferase luminescence; actives 88% (n = 2,300); activation, % at 11.6 µM; AID 434939; in the data active means activation above about 11%;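 further: human hepatoma DPX-2 cells expressing full-length human PXR; 0% = DMSO and 100% = reference agonist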
Starred values were filed as active, the others as inactive. This is a sample that favours compounds with a hit; in the whole collection about 3.6% have one here.

c1ccc(OCc2nc3ccccc3s2)cc1 was read as PERK inhibitor 0.5, AHR act 16.4, STAT3 act 109.0, Hsp70 act -0.1, PolyA inhibitor -18.8 and HSF1 inh 28.2.
For O=c1c(Cl)c2oc3ccccc3nc-2c2ccccc12 the results were PERK inhibitor -0.2, AHR act 81.0*, STAT3 act 119.7, Hsp70 act -0.4, PolyA inhibitor -20.4, HSF1 inh 6.9, AHR act cf 122.8* and PXR counter 15.8*.
[O-]/[N+](=C/c1cccnc1)c1ccc(Br)cc1 was read as PERK inhibitor 0.3, AHR act 93.2*, STAT3 act 113.9, Hsp70 act 0.0, PolyA inhibitor 3.7, HSF1 inh 21.7, AHR act cf 117.3* and PXR counter 18.1*.
For Cc1[nH]c2ccccc2c1/C=N/NC(=O)Nc1ccccc1 the results were PERK inhibitor -0.4, AHR act 94.7*, STAT3 act 147.6*, Hsp70 act -0.1, PolyA inhibitor -1.4, HSF1 inh -1.0, AHR act cf 136.1* and PXR counter 45.8*.
`COc1ccc(NCc2ccccc2[N+](=O)[O-])cc1OC` gave PERK inhibitor -0.2, AHR act 2.7, STAT3 act 110.8, Hsp70 act -0.4, PolyA inhibitor -8.6 and HSF1 inh 12.4.
`CC(C)(C=O)C1=CC(=O)c2ccccc2C1=O` gave PERK inhibitor 0.0, AHR act 83.0*, STAT3 act 139.1*, Hsp70 act -0.3, AHR act cf 112.0* and PXR counter 25.5*.
For O=C(NC(=S)Nc1ccccc1N1CCCC1)c1ccco1 the results were PERK inhibitor 0.6, AHR act 168.5*, PolyA inhibitor -5.5, HSF1 inh -2.4, AHR act cf 123.7* and PXR counter 30.5*.
For O=c1nc2c(-c3ccccc3F)n[nH]n2c2ccccc12 the results were PERK inhibitor -0.3, AHR act 111.3*, STAT3 act 123.5, Hsp70 act 0.1, PolyA inhibitor 2.8, HSF1 inh -6.7, AHR act cf 181.6* and PXR counter 25.8*.
Cc1cc2nn(-c3ccc(Cl)cc3)nc2cc1N was read as AHR act 80.5*, PolyA inhibitor 16.0, HSF1 inh 12.9, AHR act cf 191.7* and PXR counter 23.7*.
Cc1cc(C(=O)N(C)CC(=O)Nc2ccc(F)c(F)c2F)no1 was read as AHR act 3.5, PolyA inhibitor 16.8 and HSF1 inh -2.5.
CCCN(CCC)Cc1c(C(=O)N/N=C/c2cccs2)nnn1-c1nonc1N was read as AHR act 0.3, PolyA inhibitor 18.8 and HSF1 inh -3.2.
Screening Cc1ccccc1CC(=O)N1CCCC1 returned AHR act -0.1, PolyA inhibitor 15.1 and HSF1 inh -3.7.
Screening Clc1cccc2sc(N3CCCCC3)nc12 returned PERK inhibitor 0.0, AHR act 0.8, STAT3 act 104.0, Hsp70 act -0.1, PolyA inhibitor -13.1 and HSF1 inh 17.9.
`CC(C)(C)c1ccc(C(=O)NCC(=O)N2CCC3(CC2)NCCc2[nH]cnc23)cc1` gave AHR act 0.0, PolyA inhibitor 5.3 and HSF1 inh 3.6.
Screening CC1=NN(c2ccccc2)C(=O)/C1=C/c1c(C)[nH]n(-c2ccc(C)cc2)c1=O returned AHR act -0.2, PolyA inhibitor 22.2 and HSF1 inh -23.5.
Cc1ccc(/C=N/n2cc(-c3ccccc3)[nH]c2=S)s1 was read as PERK inhibitor -0.1, AHR act 96.0*, STAT3 act 115.0, Hsp70 act 0.2, PolyA inhibitor 1.2, HSF1 inh 0.6 and AHR act cf 84.5*.
Clc1ccc(-c2nnc(Sc3nc4ccccc4o3)c3ccccc23)cc1 was read as PERK inhibitor 0.9, AHR act -0.7, STAT3 act 97.3, Hsp70 act -0.3, PolyA inhibitor -0.5 and HSF1 inh -14.0.
For O=C(N/N=C/c1cc(Br)cs1)c1c[nH]c2ccccc12 the results were PERK inhibitor -0.1, AHR act 91.3*, PolyA inhibitor 14.5, HSF1 inh 17.8, AHR act cf 144.9* and PXR counter 25.7*.
`O=C(Cn1nc(-c2ccccc2)ccc1=O)NCc1ccc(F)cc1` gave PERK inhibitor -0.8, AHR act 2.0, STAT3 act 104.0, Hsp70 act 0.2, PolyA inhibitor -2.0 and HSF1 inh -1.9.
Screening CCOc1cc2nc(-c3ccc(OC)c(OC)c3)nc(NCCCN3CCOCC3)c2cc1OC returned PERK inhibitor -3.0, AHR act 101.1*, STAT3 act 96.5, Hsp70 act -0.1, PolyA inhibitor 0.0, HSF1 inh 2.8, AHR act cf 119.5* and PXR counter 17.5*.
`CN(C)S(=O)(=O)Oc1ccsc1C(=O)Nc1ccc(Cl)c(Cl)c1` gave PERK inhibitor 0.0, AHR act 90.3*, STAT3 act 97.6, Hsp70 act -0.1, PolyA inhibitor 0.9, HSF1 inh 1.2, AHR act cf 121.9* and PXR counter 35.4*.
For c1cn(CCCNc2ncnc3nc[nH]c23)cn1 the results were PERK inhibitor 1.4, AHR act 16.6, STAT3 act 94.7, Hsp70 act -0.2, PolyA inhibitor 19.9 and HSF1 inh 2.2.
`COc1ccccc1-n1cc(-c2ccc(C)cc2)[nH]c1=S` gave AHR act 109.0*, PolyA inhibitor -25.6, HSF1 inh -2.3, AHR act cf 87.3* and PXR counter 97.0*.
`c1cnc2c(OCc3nc4ccccc4[nH]3)cccc2c1` gave PERK inhibitor -1.4, AHR act 110.3*, STAT3 act 156.1*, Hsp70 act 0.0, PolyA inhibitor -14.3, HSF1 inh 27.4, AHR act cf 149.1* and PXR counter 110.5*.
Screening Cc1cccc(NNC(=S)Nc2c(C)cccc2C)c1 returned AHR act 2.0, PolyA inhibitor -11.2 and HSF1 inh -4.0.
